# Measurements: ChEMBL document CHEMBL2169747, “Synthesis and biological properties of highly sequence-specific-alkylating N-methylpyrrole-N-methylimidazole polyamide conjugates” (J Med Chem, 2012)
# The source made the active and inactive calls. The rule behind the calls is not given here.
# How the values were obtained:
# A549 [1] = experiment: Cytotoxicity against human A549 cells assessed as cell growth inhibition after 48 hrs by microplate reader analysis; type: functional, cell-based; details: A549, 48 h
# Summary of the method: (§1)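 Medium was RPMI-1640 for EBC-1, A549 and DU145, and DMEM for PC-3, SK-N-SH and K562. Both media had 10% heat-inactivated FBS plus penicillin/streptomycin; cells were kept at 37 °C, 5% CO2. Cells were seeded at 5000/well and given compound from DMSO stock (final 0.1% DMSO) for 48 h. Viability was read by WST-8 colorimetry, absorbance at 450 and 600 nm, and IC50 determined.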
# PC-3 = experiment: Cytotoxicity against human PC3 cells assessed as cell growth inhibition after 48 hrs by microplate reader analysis; type: functional, cell-based; details: PC-3, 48 h; summary of the method: as §1
# [2] = Cytotoxicity against human EBC1 cells assessed as cell growth inhibition after 48 hrs by microplate reader analysis; type: functional, cell-based; details: EBC-1, 48 h; summary of the method: as §1
# SK-N-SH = experiment: Cytotoxicity against human SK-N-SH cells assessed as cell growth inhibition after 48 hrs by microplate reader analysis; type: functional, cell-based; summary of the method: as §1
# K562 = experiment: Cytotoxicity against human K562 cells assessed as cell growth inhibition after 48 hrs by microplate reader analysis; type: functional, cell-based; details: K562, 48 h; summary of the method: as §1
# A549 [3] = experiment: Downregulation of RABGAP1L gene expression in human A549 cells at 21 nM after 12 hrs by microarray analysis relative to control; type: functional
# Summary of the method: (§2)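 A549 cells (RPMI-1640, 10% heat-inactivated FBS, penicillin/streptomycin, 37 °C, 5% CO2) seeded at 4 × 10^5 per 60 mm dish. Exposed 12 h to conjugate at 21, 26, 34 or 100 nM in medium with 0.1% DMSO, against 0.1% DMSO control. Whole-genome (~25 000 genes) expression profiled by microarray.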
# A549 [4] = experiment: Downregulation of NP_115632.1 gene expression in human A549 cells at 21 nM after 12 hrs by microarray analysis relative to control; type: functional
# Summary of the method: (§3)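 A549 cells, 4 × 10^5 per 60 mm dish, were exposed to conjugate for 12 h in medium with 0.1% DMSO; vehicle control was 0.1% DMSO. Whole human genome (~25 000 genes) expression was profiled by microarray and expression compared with the control.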
# A549 [5] = experiment: Downregulation of Q8N570_HUMAN gene expression in human A549 cells at 21 nM after 12 hrs by microarray analysis relative to control; type: functional; summary of the method: as §2
# A549 [6] = experiment: Downregulation of RS29_HUMAN gene expression in human A549 cells at 21 nM after 12 hrs by microarray analysis relative to control; type: functional; summary of the method: as §2
# A549 [7] = experiment: Downregulation of FHIT gene expression in human A549 cells at 21 nM after 12 hrs by microarray analysis relative to control; type: functional; summary of the method: as §3
# DU-145 = experiment: Cytotoxicity against human DU145 cells assessed as cell growth inhibition after 48 hrs by microplate reader analysis; type: functional, cell-based; details: DU-145, 48 h; summary of the method: as §1
# A549 [8] = experiment: Downregulation of SUPT3H gene expression in human A549 cells at 21 nM after 12 hrs by microarray analysis relative to control; type: functional; summary of the method: as §2
# A549 [9] = experiment: Downregulation of NBEA gene expression in human A549 cells at 21 nM after 12 hrs by microarray analysis relative to control; type: functional; summary of the method: as §3
# A549 [10] = experiment: Downregulation of SLC4A4 gene expression in human A549 cells at 21 nM after 12 hrs by microarray analysis relative to control; type: functional; summary of the method: as §2
# A549 [11] = experiment: Downregulation of MBD3L1 gene expression in human A549 cells at 21 nM after 12 hrs by microarray analysis relative to control; type: functional; summary of the method: as §3
# A549 [12] = experiment: Downregulation of NP_060463.1 gene expression in human A549 cells at 21 nM after 12 hrs by microarray analysis relative to control; type: functional; summary of the method: as §3
# A549 [13] = experiment: Downregulation of CPNE4 gene expression in human A549 cells at 21 nM after 12 hrs by microarray analysis relative to control; type: functional; summary of the method: as §3
# A549 [14] = experiment: Downregulation of PTPRK gene expression in human A549 cells at 21 nM after 12 hrs by microarray analysis relative to control; type: functional; summary of the method: as §2
# A549 [15] = experiment: Downregulation of GABRA3 gene expression in human A549 cells at 21 nM after 12 hrs by microarray analysis relative to control; type: functional; summary of the method: as §3
# A549 [16] = experiment: Downregulation of FMN2 gene expression in human A549 cells at 21 nM after 12 hrs by microarray analysis relative to control; type: functional; summary of the method: as §3
# A549 [17] = experiment: Downregulation of ACTG gene expression in human A549 cells at 21 nM after 12 hrs by microarray analysis relative to control; type: functional; summary of the method: as §3
# A549 [18] = experiment: Downregulation of SMYD3 gene expression in human A549 cells at 21 nM after 12 hrs by microarray analysis relative to control; type: functional; summary of the method: as §2
# A549 [19] = experiment: Downregulation of HECW2 gene expression in human A549 cells at 21 nM after 12 hrs by microarray analysis relative to control; type: functional; summary of the method: as §3
# A549 [20] = experiment: Downregulation of Q8NCR4 gene expression in human A549 cells at 21 nM after 12 hrs by microarray analysis relative to control; type: functional; summary of the method: as §2
# A549 [21] = experiment: Downregulation of Q5VY43 gene expression in human A549 cells at 21 nM after 12 hrs by microarray analysis relative to control; type: functional; summary of the method: as §2
# A549 [22] = experiment: Downregulation of SLC25A21 gene expression in human A549 cells at 21 nM after 12 hrs by microarray analysis relative to control; type: functional; summary of the method: as §2
# A549 [23] = experiment: Upregulation of HES2 gene expression in human A549 cells at 21 nM after 12 hrs by microarray analysis relative to control; type: functional
# Summary of the method: (§4)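 4 ×10^5 A549 cells seeded per 60 mm dish and treated 12 h with conjugate (21, 26, 34 or 100 nM) in medium; control medium contained 0.1% DMSO, with conjugates added as 0.1% DMSO solutions. Whole human genome (~25 000 genes) expression profiled by microarray against the DMSO control. A549 culture: RPMI-1640 with 10% heat-inactivated FBS, penicillin/streptomycin, 37 °C, 5% CO2.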
# A549 [24] = experiment: Upregulation of Q6NTF7 gene expression in human A549 cells at 21 nM after 12 hrs by microarray analysis relative to control; type: functional; summary of the method: as §4
# A549 [25] = experiment: Upregulation of BTG2 gene expression in human A549 cells at 21 nM after 12 hrs by microarray analysis relative to control; type: functional; summary of the method: as §4
# A549 [26] = experiment: Upregulation of BBC3 gene expression in human A549 cells at 21 nM after 12 hrs by microarray analysis relative to control; type: functional; summary of the method: as §2
# A549 [27] = experiment: Upregulation of MDM2 gene expression in human A549 cells at 21 nM after 12 hrs by microarray analysis relative to control; type: functional; summary of the method: as §4
# A549 [28] = experiment: Upregulation of CST8 gene expression in human A549 cells at 21 nM after 12 hrs by microarray analysis relative to control; type: functional; summary of the method: as §4
# A549 [29] = experiment: Upregulation of CDKN1A gene expression in human A549 cells at 21 nM after 12 hrs by microarray analysis relative to control; type: functional; summary of the method: as §4
# A549 [30] = experiment: Upregulation of HCK gene expression in human A549 cells at 21 nM after 12 hrs by microarray analysis relative to control; type: functional; summary of the method: as §4
# A549 [31] = experiment: Upregulation of FDXR gene expression in human A549 cells at 21 nM after 12 hrs by microarray analysis relative to control; type: functional; summary of the method: as §4
# A549 [32] = experiment: Upregulation of BTNL3 gene expression in human A549 cells at 21 nM after 12 hrs by microarray analysis relative to control; type: functional; summary of the method: as §4
# Nucleic Acid = experiment: Induction of calf thymus DNA cleavage at 10 to 25 nM after 12 h by PAGE analysis; type: nucleic-acid assay; details: in the assay text read “208-bp PCR fragment DNA” for “calf thymus DNA”
# Summary of the method: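 5′-Texas Red-labeled 208 bp PCR fragments alkylated in 5.0 mM sodium phosphate (pH 7.0) with 10% DMF, room temperature, 12 h. Quenched with calf thymus DNA and heated 95 °C for 5 min under neutral conditions. Recovered DNA in formamide loading dye, heated 95 °C 20 min, then run on 6% denaturing polyacrylamide gel with 6.0 M urea at 1.5 kV, 40 °C.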
structure (smiles),measurement,setting,value
CC(=O)Nc1cc(C(=O)Nc2cn(C)c(C(=O)NCCC(=O)Nc3cn(C)c(C(=O)Nc4cc(C(=O)NCCCC(=O)Nc5cc(C(=O)Nc6cc(C(=O)Nc7cc(C(=O)Nc8ccc9[nH]c(C(=O)N%10CC(CCl)c%11c%10cc(O)c%10ccccc%11%10)cc9c8)n(C)c7)n(C)c6)n(C)c5)n(C)c4)n3)n2)n(C)c1 (racemic),IC50,A549 [1],21.4 nM
same,IC50,PC-3,6.03 nM
same,IC50,[2],33.9 nM
same,IC50,SK-N-SH,15.1 nM
same,IC50,K562,7.76 nM
same,fold change (FC),A549 [3],0.132
same,fold change (FC),A549 [4],0.154
same,fold change (FC),A549 [5],0.228
same,fold change (FC),A549 [6],0.234
same,fold change (FC),A549 [7],0.253
same,IC50,DU-145,3.31 nM
same,fold change (FC),A549 [8],0.268
same,fold change (FC),A549 [9],0.274
same,fold change (FC),A549 [10],0.278
same,fold change (FC),A549 [11],0.294
same,fold change (FC),A549 [12],0.303
same,fold change (FC),A549 [13],0.314
same,fold change (FC),A549 [14],0.334
same,fold change (FC),A549 [15],0.343
same,fold change (FC),A549 [16],0.344
same,fold change (FC),A549 [17],0.345
same,fold change (FC),A549 [18],0.345
same,fold change (FC),A549 [19],0.346
same,fold change (FC),A549 [20],0.348
same,fold change (FC),A549 [21],0.354
same,fold change (FC),A549 [22],0.354
same,fold change (FC),A549 [23],10.6
same,fold change (FC),A549 [24],7
same,fold change (FC),A549 [25],6.7
same,fold change (FC),A549 [26],5.7
same,fold change (FC),A549 [27],5.4
same,fold change (FC),A549 [28],5.3
same,fold change (FC),A549 [29],5.2
same,fold change (FC),A549 [30],4.3
same,fold change (FC),A549 [31],2
same,fold change (FC),A549 [32],2
same,Activity,Nucleic Acid,Active
